Measured values published in ChEMBL document CHEMBL1255440, “An antimicrobial peptide that targets DNA repair intermediates in vitro inhibits Salmonella growth within murine macrophages” (Antimicrob Agents Chemother, 2010).

Tests used:
[1] = Drug uptake in mouse peritoneal macrophages assessed as dimer to monomer peptide ratio at 100 uM after 24 hrs at 37 degC by HPLC analysis; type: ADME, cell-based; conditions: peritoneal macrophage cell
Summary of the method: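 Macrophages were elicited in 8–12-week-old female BALB/c mice with 4% thioglycolate i.p. and harvested by lavage 4 days later. Cells were seeded at 300,000 per well for 24 h, then given unlabeled peptide in DMEM for 24 h at 37°C. Lysates were run on reverse-phase HPLC at A280. Monomer (17.5 min) and dimer (17.75 min) peak areas were compared with a standard curve. Concentration assumed 1 pl per cell; values are means of three determinations.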

[2] = Cytotoxicity against mouse peritoneal macrophages assessed as live cells at 50 uM by calcein AM assay; type: cell-based, Peritoneal macrophage cell; conditions: read-out: Activity
Summary of the method: (§1)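 Cells seeded at 300,000/well and allowed to adhere, then given fresh DMEM with or without peptide for 24 h. Cells trypsinized, stained with a mammalian Live/Dead viability/cytotoxicity kit and analyzed by flow cytometry. Wilcoxon exact test.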

[3] = tested on: Salmonella typhimurium; test: Antibacterial activity against 10 MOI Salmonella enterica subsp. enterica serovar Typhimurium G785 transfected with SOS-inducible beta-galactosidase reporter infected in mouse J774A1 cells assessed as SOS induction at 100 uM after 24 hrs postinfection; type: functional, J774.A1
Summary of the method: (§2)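 J774A.1 cells infected at MOI 10 with sulA promoter-lacZ reporter strain G785 using the gentamicin-protection protocol, treated with peptide (DMSO vehicle controls) plus 15 μg/ml gentamicin for 4 or 24 h. Released bacteria were plated for colony counts in parallel, and were incubated with 33 μM C12FDG (with 0.2 mM EDTA) in LB for 2 h at 37°C. Flow cytometry gave % fluorescein-positive among LPS-antibody-positive particles; Wilcoxon exact test.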

[4] = tested on: Salmonella typhimurium; test: Antibacterial activity against 10 MOI Salmonella enterica subsp. enterica serovar Typhimurium G785 transfected with SOS-inducible beta-galactosidase reporter infected in mouse J774A1 cells assessed as bacterial number at 50 uM after 4 hrs postinfection; type: functional, J774.A1; summary of the method: as §2
[5] = tested on: J774.A1; test: Drug uptake in mouse J774A1 cells at 0.5 uM after 5 mins by confocal laser microscopy; type: ADME, cell-based; conditions: j774.a1, 5 min
Summary of the method: (§3)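 Cells were seeded at 200,000 per chamber-slide well and left to adhere overnight at 37°C. They were then exposed in DMEM to peptide carrying an N-terminal rhodamine label, at 37°C or, where stated, 4°C. Cells were washed three times in PBS, fixed in 4% paraformaldehyde for 30 min, and mounted in antifade. Optical slices near the cell centre were imaged by confocal laser microscopy.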

[6] = tested on: Salmonella typhimurium; test: Antibacterial activity against 10 MOI Salmonella enterica subsp. enterica serovar Typhimurium G785 transfected with SOS-inducible beta-galactosidase reporter infected in mouse J774A1 cells assessed as SOS induction at 50 uM after 24 hrs postinfection; type: functional, J774.A1; summary of the method: as §2
[7] = tested on: Salmonella typhimurium; test: Antibacterial activity against 10 MOI Salmonella enterica subsp. enterica serovar Typhimurium G785 transfected with SOS-inducible beta-galactosidase reporter infected in mouse J774A1 cells assessed as bacterial number at 100 uM after 4 hrs postinfection; type: functional, J774.A1; summary of the method: as §2
[8] = tested on: Salmonella typhimurium; test: Antibacterial activity against 10 MOI Salmonella enterica subsp. enterica serovar Typhimurium G785 transfected with SOS-inducible beta-galactosidase reporter infected in mouse J774A1 cells assessed as bacterial number at 50 uM after 24 hrs postinfection; type: functional, J774.A1; summary of the method: as §2
[9] = tested on: Salmonella typhimurium; test: Antibacterial activity against 10 MOI Salmonella enterica subsp. enterica serovar Typhimurium G785 transfected with SOS-inducible beta-galactosidase reporter infected in mouse J774A1 cells assessed as bacterial number at 150 uM after 24 hrs postinfection; type: functional, J774.A1; summary of the method: as §2
[10] = tested on: J774.A1; test: Drug uptake in mouse J774A.1 cells assessed as dimer to monomer peptide ratio at 100 uM after 24 hrs at 4 degC by HPLC analysis; conditions: J774A.1, 24 h
[11] = tested on: Salmonella typhimurium; test: Antibacterial activity against 1 MOI Salmonella enterica subsp. enterica serovar Typhimurium infected in mouse peritoneal macrophages assessed as reduction in bacterial growth at 100 uM after 24 hrs; type: functional; design: scale not given: the % may be the effect or the level left
Summary of the method: (§4)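 J774A.1 cells or thioglycolate-elicited BALB/c peritoneal macrophages seeded at 200,000/well, overnight 37°C 5% CO2; infected with GFP strain SDT1416, 1 h invasion, washed, 1 h in DMEM with 15 μg/ml gentamicin. Then fresh DMEM plus 15 μg/ml gentamicin with or without peptide (DMSO vehicle) for 24 h at 37°C; macrophages lysed with 1% Triton X-100, plated on LB agar for CFU.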

[12] = tested on: Salmonella typhimurium; test: Antibacterial activity against 1 MOI Salmonella enterica subsp. enterica serovar Typhimurium infected in mouse J774A1 cells assessed as fold reduction in bacterial growth at 100 uM after 12 hrs; type: functional, J774.A1
[13] = tested on: J774.A1; test: Drug uptake in mouse J774A.1 cells assessed as dimer to monomer peptide ratio at 150 uM after 24 hrs at 4 degC by HPLC analysis; conditions: J774A.1, 24 h
[14] = tested on: J774.A1; test: Drug uptake in mouse J774A1 cells assessed as total peptide concentration at 100 uM after 5 hrs at 37 degC by HPLC analysis; type: ADME, cell-based; conditions: j774.a1, 5 h
Summary of the method: (§5)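 J774A.1 cells were incubated with unlabeled peptide for 5 or 24 h at 37°C or 4°C, washed in ice-cold PBS and lysed with NP-40 buffer. Lysates were run on reverse-phase HPLC with an acetonitrile/0.1% TFA gradient and A280 fractions. Monomer (~17.5 min) and dimer (~17.75 min) peak areas were compared against a standard curve. Intracellular mM was calculated using 300,000 cells and 1 pl/cell, with concentration expressed as monomer mass.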

[15] = Cytotoxicity against mouse peritoneal macrophages assessed as dead cells at 50 uM by propidium iodide assay; type: cell-based; conditions: peritoneal macrophage cell; summary of the method: as §1
[16] = tested on: J774.A1; test: Drug uptake in mouse J774A1 cells at 10 uM after 4 hrs at 4 degC by confocal laser microscopy; type: ADME, cell-based; conditions: j774.a1, 4 h; summary of the method: as §3
[17] = tested on: J774.A1; test: Drug uptake in mouse J774A.1 cells assessed as total peptide concentration at 50 uM after 24 hrs at 4 degC by HPLC analysis; conditions: J774A.1, 24 h
[18] = tested on: J774.A1; test: Drug uptake in mouse J774A.1 cells assessed as dimer to monomer peptide ratio at 50 uM after 24 hrs at 4 degC by HPLC analysis; conditions: J774A.1, 24 h
[19] = Cytotoxicity against mouse peritoneal macrophages assessed as live cells at 100 uM by calcein AM assay; type: cell-based, Peritoneal macrophage cell; conditions: read-out: Activity; summary of the method: as §1
[20] = tested on: Salmonella typhimurium; test: Antibacterial activity against 1 MOI Salmonella enterica subsp. enterica serovar Typhimurium infected in mouse J774A1 cells assessed as reduction in bacterial growth at 50 uM after 24 hrs; type: functional, J774.A1; design: scale not given: the % may be the effect or the level left; summary of the method: as §4
[21] = tested on: J774.A1; test: Drug uptake in mouse J774A1 cells at 1 uM after 4 hrs by confocal laser microscopy; type: ADME, cell-based; conditions: j774.a1, 4 h; summary of the method: as §3
[22] = tested on: J774.A1; test: Drug uptake in mouse J774A1 cells assessed as total peptide concentration at 150 uM after 24 hrs at 37 degC by HPLC analysis; type: ADME, cell-based; conditions: j774.a1, 24 h; summary of the method: as §5
[23] = tested on: Salmonella typhimurium; test: Antibacterial activity against 1 MOI Salmonella enterica subsp. enterica serovar Typhimurium infected in mouse peritoneal macrophages assessed as reduction in bacterial growth at 50 uM after 24 hrs; type: functional; design: scale not given: the % may be the effect or the level left; summary of the method: as §4
[24] = tested on: Salmonella typhimurium; test: Antibacterial activity against 1 MOI Salmonella enterica subsp. enterica serovar Typhimurium infected in mouse J774A1 cells assessed as reduction in bacterial growth at 100 uM after 24 hrs; type: functional, J774.A1; design: scale not given: the % may be the effect or the level left; summary of the method: as §4

N=C(N)NCCC[C@@H](NC(=O)[C@@H](CS)NC(=O)[C@@H](Cc1ccc(O)cc1)NC(=O)[C@@H](Cc1c[nH]c2ccccc12)NC(=O)[C@@H](CCCNC(=N)N)NC(=O)[C@H](N)Cc1c[nH]c2ccccc12)C(=O)O
Ratio [1]: 0.7 | viability at 50 µM [2]: 94.2% | Activity [3]: 16.5% | Activity [4]: 57.1% | Drug uptake [5]: Active | Activity [6]: 0.4% | Activity [7]: 19% | Activity [8]: 45.2% | Activity [9]: 1.9% | Ratio [10]: 11.5 | Activity [11]: 45% | fold change (FC) [12]: < 50 | Ratio [13]: 15.5 | Drug uptake [14]: 8 mM | Activity [15]: 3.2% | Drug uptake [16]: Not Active | Drug uptake [17]: 10.1 mM | Ratio [18]: 7.4 | viability at 100 µM [19]: 94.4% | Activity [20]: 68.5% | Drug uptake [21]: Active | Drug uptake [22]: 30.1 mM | Activity [23]: 34% | Activity [24]: 85.1%
